In ChEMBL document CHEMBL1157546, “3-(2-Aminocarbonylphenyl)propanoic acid analogs as potent and selective EP3 receptor antagonists. part 2: optimization of the side chains to improve in vitro and in vivo potencies” (Bioorg Med Chem, 2010):

Experiments:
[1] = molecular target: T1, Prostaglandin E2 receptor EP3 subtype (Mus musculus, UniProt P30557); experiment: Antagonist activity at mouse EP3 receptor expressed in CHO cells assessed as inhibition of PGE2-induced increase intracellular calcium level in presence of 1% BSA by fluorimetry; format: functional, cell-based
T1 sequence (P30557 whole entry): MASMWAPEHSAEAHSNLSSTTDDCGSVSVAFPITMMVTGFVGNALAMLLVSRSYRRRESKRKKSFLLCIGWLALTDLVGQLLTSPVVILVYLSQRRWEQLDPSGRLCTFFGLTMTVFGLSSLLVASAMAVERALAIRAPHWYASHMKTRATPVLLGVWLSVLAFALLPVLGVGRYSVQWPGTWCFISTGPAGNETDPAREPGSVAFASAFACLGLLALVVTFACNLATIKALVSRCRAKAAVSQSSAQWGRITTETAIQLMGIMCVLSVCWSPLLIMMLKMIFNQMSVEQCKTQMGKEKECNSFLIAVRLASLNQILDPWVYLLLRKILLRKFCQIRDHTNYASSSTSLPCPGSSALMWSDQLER
Summary of the method: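 CHO cells expressing mouse EP3 seeded at 1 × 10⁴ cells/well and grown two days in 10% FBS/αMEM (37 °C, 5% CO2). Loaded 1 h with Fura 2/AM, indomethacin and 2.5 mM probenecid, rinsed, then held 1 h dark at room temperature in HBSS with 1% BSA and 10 mM HEPES. Compound added with 10 nM PGE2. Ca²⁺ read at 340/380 nm excitation, 500 nm emission; % inhibition relative to the PGE2 response without compound.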

[2] = molecular target: T1, Prostaglandin E2 receptor EP3 subtype; experiment: Displacement of [3H]PGE2 from mouse EP3 receptor expressed in CHO cell membrane; format: cell membranes
Rattus norvegicus [3] = experiment: Inhibition of PGE2-induced uterine contraction in intraduodenally dosed pregnant rat at 1 mg/kg; format: functional; conditions: route intraduodenal
Summary of the method: (§1)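 Pregnant rats with uterine pressure recorded by transducer. Once spontaneous motility was stable, compound in 0.5% methylcellulose (5 mL/kg) or vehicle given intraduodenally. PGE2 given iv 30 min later.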

Rattus norvegicus [4] = experiment: Inhibition of PGE2-induced uterine contraction in intraduodenally dosed pregnant rat at 0.3 mg/kg; format: functional; conditions: route intraduodenal; summary of the method: as §1
[5] = AUC in rat at […], iv; format: ADME, organism-based; set-up: dose 1.2 mg/kg, route intravenous; conditions: plasma
[6] = Cmax in rat at 13 mg/kg, po; format: ADME, organism-based; set-up: dose 13 mg/kg, route oral; conditions: in vivo
[7] = Oral bioavailability in rat at 13 mg/kg, po; format: ADME, organism-based; conditions: in vivo
[8] = Volume of distribution at steady state in rat at […], iv; format: ADME, organism-based; set-up: dose 1.2 mg/kg, route intravenous; conditions: in vivo, read-out: Vdss
[9] = AUC in rat at 13 mg/kg, po; format: ADME, organism-based; set-up: dose 13 mg/kg, route oral; conditions: plasma
[10] = molecular target: Prostaglandin E2 receptor EP4 subtype (Mus musculus, UniProt P32240); experiment: Displacement of [3H]PGE2 from mouse EP4 receptor expressed in CHO cell membrane; format: cell membranes
Prostaglandin E2 receptor EP4 subtype, sequence (P32240 whole entry): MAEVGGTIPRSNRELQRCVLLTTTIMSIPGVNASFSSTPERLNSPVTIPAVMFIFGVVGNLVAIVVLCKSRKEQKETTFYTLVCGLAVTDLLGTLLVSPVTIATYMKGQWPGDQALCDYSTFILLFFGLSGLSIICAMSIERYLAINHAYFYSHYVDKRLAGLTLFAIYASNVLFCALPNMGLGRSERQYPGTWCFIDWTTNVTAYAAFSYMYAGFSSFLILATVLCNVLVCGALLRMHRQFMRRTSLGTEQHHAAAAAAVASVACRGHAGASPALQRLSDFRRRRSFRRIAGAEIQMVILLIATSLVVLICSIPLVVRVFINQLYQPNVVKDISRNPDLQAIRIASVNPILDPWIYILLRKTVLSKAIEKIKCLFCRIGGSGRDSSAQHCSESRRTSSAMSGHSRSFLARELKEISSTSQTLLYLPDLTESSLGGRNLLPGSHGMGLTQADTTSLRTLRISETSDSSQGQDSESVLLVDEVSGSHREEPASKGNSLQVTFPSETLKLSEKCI

[11] = molecular target: T2, Prostaglandin E2 receptor EP1 subtype (Mus musculus, UniProt P35375); experiment: Displacement of [3H]PGE2 from mouse EP1 receptor expressed in CHO cell membrane; format: cell membranes
T2 sequence (P35375 whole entry): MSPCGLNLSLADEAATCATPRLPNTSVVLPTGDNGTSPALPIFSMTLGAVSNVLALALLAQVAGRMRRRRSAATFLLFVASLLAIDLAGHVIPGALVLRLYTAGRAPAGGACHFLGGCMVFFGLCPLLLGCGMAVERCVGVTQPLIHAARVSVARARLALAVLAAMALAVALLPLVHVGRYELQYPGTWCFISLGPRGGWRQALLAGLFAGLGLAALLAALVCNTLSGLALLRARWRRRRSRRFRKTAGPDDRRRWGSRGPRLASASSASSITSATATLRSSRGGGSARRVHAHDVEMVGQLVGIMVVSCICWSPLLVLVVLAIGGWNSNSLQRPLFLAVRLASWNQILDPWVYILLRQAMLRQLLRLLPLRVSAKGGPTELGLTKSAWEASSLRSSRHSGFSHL

[12] = molecular target: Prostaglandin E2 receptor EP2 subtype (Mus musculus, UniProt Q62053); experiment: Displacement of [3H]PGE2 from mouse EP2 receptor expressed in CHO cell membrane; format: cell membranes
Prostaglandin E2 receptor EP2 subtype, sequence (Q62053 whole entry): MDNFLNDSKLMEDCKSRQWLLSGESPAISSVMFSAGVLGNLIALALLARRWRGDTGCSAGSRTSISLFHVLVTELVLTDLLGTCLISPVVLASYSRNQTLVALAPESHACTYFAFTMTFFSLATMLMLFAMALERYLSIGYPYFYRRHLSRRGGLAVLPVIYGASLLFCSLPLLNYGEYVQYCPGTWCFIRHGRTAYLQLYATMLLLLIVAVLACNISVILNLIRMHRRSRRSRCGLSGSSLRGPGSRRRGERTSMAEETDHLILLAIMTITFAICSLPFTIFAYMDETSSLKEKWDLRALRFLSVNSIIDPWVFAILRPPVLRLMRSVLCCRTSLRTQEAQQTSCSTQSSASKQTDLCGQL

Rattus norvegicus [13] = experiment: Inhibition of PGE2-induced uterine contraction in intraduodenally dosed pregnant rat at 0.1 mg/kg; format: functional; conditions: route intraduodenal; summary of the method: as §1
[14] = AUC in rat at 11 mg/kg, po; format: ADME, organism-based; set-up: dose 11 mg/kg, route oral; conditions: plasma
[15] = Cmax in rat at 11 mg/kg, po; format: ADME, organism-based; set-up: dose 11 mg/kg, route oral; conditions: in vivo
[16] = Oral bioavailability in rat at 11 mg/kg, po; format: ADME, organism-based; conditions: in vivo

Row | Compound | IC50 [1] [nM] | Ki [2] [nM] | other results
1 | Cc1cc(C(CC(C)C)NC(=O)c2cc(COc3cccc(C#N)c3)ccc2CCC(=O)O)ccc1F (centres undefined) | 2.8 | 0.2 | –
2 | CC(C)CC(NC(=O)c1cc(COc2ccccc2)ccc1CCC(=O)O)c1ccc(F)cc1 (centres undefined) | 20 | 0.93 | –
3 | COc1ccc(C(CC(C)C)NC(=O)c2cc(COc3ccccc3)ccc2CCC(=O)O)cc1 (centres undefined) | 59 | 0.36 | –
4 | CC(C)CC(NC(=O)c1cc(COc2ccccc2)ccc1CCC(=O)O)c1ccc(Cl)cc1 (centres undefined) | 51 | 0.28 | –
5 | CC(C)CC(NC(=O)c1cc(COc2ccccc2)ccc1CCC(=O)O)c1ccc(C(F)(F)F)cc1 (centres undefined) | 32 | 0.76 | –
6 | CC(C)CC(NC(=O)c1cc(COc2ccccc2)ccc1CCC(=O)O)c1cccc(C(F)(F)F)c1 (centres undefined) | 39 | 0.39 | –
7 | CC(C)CC(NC(=O)c1cc(COc2ccccc2)ccc1CCC(=O)O)c1cc(F)cc(F)c1 (centres undefined) | 19 | 0.3 | –
8 | Cc1ccc(C(CC(C)C)NC(=O)c2cc(COc3ccccc3)ccc2CCC(=O)O)cc1 (centres undefined) | 51 | 0.63 | –
9 | Cc1ccc(C(CC(C)C)NC(=O)c2cc(COc3ccccc3)ccc2CCC(=O)O)cc1F (centres undefined) | 67 | 0.2 | –
10 | CC(C)CC(NC(=O)c1cc(COc2cccc(C#N)c2)ccc1CCC(=O)O)c1ccc(F)cc1 (centres undefined) | 7.1 | 0.17 | –
11 | Cc1cc(C)cc(C(CC(C)C)NC(=O)c2cc(COc3ccccc3F)ccc2CCC(=O)O)c1 (centres undefined) | 13 | 0.1 | –
12 | Cc1ccccc1C(CC(C)C)NC(=O)c1cc(COc2ccccc2)ccc1CCC(=O)O (centres undefined) | 230 | 0.94 | –
13 | CC(C)CC(NC(=O)c1cc(COc2ccccc2)ccc1CCC(=O)O)c1cccc(Cl)c1 (centres undefined) | 35 | 0.18 | –
14 | COc1ccc(C(CC(C)C)NC(=O)c2cc(COc3cccc(C#N)c3)ccc2CCC(=O)O)cc1OC (centres undefined) | 3.7 | 0.67 | –
15 | Cc1cc(C)cc(C(CC(C)C)NC(=O)c2cc(COc3ccc(F)cc3)ccc2CCC(=O)O)c1 (centres undefined) | 5.4 | 0.25 | –
16 | Cc1cc(C)cc(C(CC(C)C)NC(=O)c2cc(COc3ccc(Cl)cc3)ccc2CCC(=O)O)c1 (centres undefined) | 30 | 0.62 | –
17 | Cc1cc(C)cc(C(CC(C)C)NC(=O)c2cc(COc3c(F)cccc3F)ccc2CCC(=O)O)c1 (centres undefined) | 59 | 1.3 | –
18 | COc1cccc(OCc2ccc(CCC(=O)O)c(C(=O)NC(CC(C)C)c3cc(C)cc(C)c3)c2)c1 (centres undefined) | 3.2 | 0.27 | –
19 | Cc1cc(C)cc(C(CC(C)C)NC(=O)c2cc(COc3ccccc3C)ccc2CCC(=O)O)c1 (centres undefined) | – | – | inhibition in vivo at 1 mg/kg (Rattus norvegicus [3]): 83%; inhibition in vivo at 0.3 mg/kg (Rattus norvegicus [4]): 62%
20 | Cc1cc(C)cc(C(CC(C)C)NC(=O)c2cc(COc3cccc(F)c3)ccc2CCC(=O)O)c1 (centres undefined) | – | – | inhibition in vivo at 1 mg/kg (Rattus norvegicus [3]): 84%; AUC [5]: 440 ng·h/mL; Cmax [6]: 390 ng/mL; bioavailability [7]: 23%; inhibition in vivo at 0.3 mg/kg (Rattus norvegicus [4]): 66%; Vd [8]: 1.32 L/kg; AUC [9]: 1090 ng·h/mL
21 | Cc1ccc(OCc2ccc(CCC(=O)O)c(C(=O)NC(CC(C)C)c3cc(C)cc(C)c3)c2)cc1 (centres undefined) | 16 | 0.67 | –
22 | Cc1ccc(C(CC(C)C)NC(=O)c2cc(COc3ccccc3)ccc2CCC(=O)O)cc1C (centres undefined) | 16 | 0.17 | –
23 | CC(C)CC(NC(=O)c1cc(COc2ccccc2)ccc1CCC(=O)O)c1ccc(F)c(Cl)c1 (centres undefined) | 25 | 0.26 | –
24 | Cc1cc(C)cc(C(CC(C)C)NC(=O)c2cc(COc3cccc(C#N)c3)ccc2CCC(=O)O)c1 (centres undefined) | – | – | inhibition in vivo at 1 mg/kg (Rattus norvegicus [3]): 95%; inhibition in vivo at 0.3 mg/kg (Rattus norvegicus [4]): 55%

Row | Compound | IC50 [1] [nM] | Ki [2] [nM] | other results
25 | COc1cccc(C(CC(C)C)NC(=O)c2cc(COc3cccc(C#N)c3)ccc2CCC(=O)O)c1 (centres undefined) | 3.2 | 0.13 | –
26 | Cc1cc(C)cc(C(CC(C)C)NC(=O)c2cc(COc3ccccc3C#N)ccc2CCC(=O)O)c1 (centres undefined) | 9.4 | 0.35 | –
27 | CC(C)CC(NC(=O)c1cc(COc2ccccc2)ccc1CCC(=O)O)c1cccc(F)c1 (centres undefined) | 40 | 0.2 | –
28 | CC(C)CC(NC(=O)c1cc(COc2ccccc2)ccc1CCC(=O)O)c1ccccc1F (centres undefined) | 130 | 1.4 | –
29 | Cc1cc(C)cc(C(CC(C)C)NC(=O)c2cc(COc3ccc(F)c(F)c3)ccc2CCC(=O)O)c1 (centres undefined) | 5.7 | 0.34 | –
30 | Cc1cccc(C(CC(C)C)NC(=O)c2cc(COc3cccc(C#N)c3)ccc2CCC(=O)O)c1 (centres undefined) | 6.6 | 0.2 | –
31 | Cc1cc(C)cc(C(CC(C)C)NC(=O)c2cc(COc3ccccc3)ccc2CCC(=O)O)c1 (centres undefined) | – | – | inhibition in vivo at 0.3 mg/kg (Rattus norvegicus [4]): 28%
32 | Cc1cccc(OCc2ccc(CCC(=O)O)c(C(=O)NC(CC(C)C)c3cc(C)cc(C)c3)c2)c1 (centres undefined) | 4.2 | 0.11 | –
33 | COc1ccccc1C(CC(C)C)NC(=O)c1cc(COc2ccccc2)ccc1CCC(=O)O (centres undefined) | 190 | 1.2 | –
34 | Cc1cc(C)cc(C(CC(C)C)NC(=O)c2cc(COc3cccc(F)c3F)ccc2CCC(=O)O)c1 (centres undefined) | 3.6 | 0.15 | –
35 | COc1ccc(C(CC(C)C)NC(=O)c2cc(COc3ccccc3)ccc2CCC(=O)O)cc1C (centres undefined) | 11 | 0.16 | –
36 | Cc1cc(C(CC(C)C)NC(=O)c2cc(COc3ccccc3)ccc2CCC(=O)O)ccc1F (centres undefined) | 18 | 0.16 | inhibition in vivo at 1 mg/kg (Rattus norvegicus [3]): 73%; Ki [10]: 630 nM; Ki [11]: > 10000 nM; Ki [12]: > 10000 nM; inhibition in vivo at 0.3 mg/kg (Rattus norvegicus [4]): 31%
37 | CC(C)CC(NC(=O)c1cc(COc2ccccc2)ccc1CCC(=O)O)c1ccc(C(F)(F)F)c(F)c1 (centres undefined) | 53 | 0.7 | –
38 | CC(C)CC(NC(=O)c1cc(COc2ccccc2)ccc1CCC(=O)O)c1ccc(F)c(F)c1 (centres undefined) | 47 | 0.4 | –
39 | COc1cccc(C(CC(C)C)NC(=O)c2cc(COc3ccccc3)ccc2CCC(=O)O)c1 (centres undefined) | 21 | 0.13 | –
40 | Cc1cc(C)cc(C(CC(C)C)NC(=O)c2cc(COc3cc(F)ccc3F)ccc2CCC(=O)O)c1 (centres undefined) | – | – | inhibition in vivo at 1 mg/kg (Rattus norvegicus [3]): 98%; AUC [5]: 470 ng·h/mL; inhibition in vivo at 0.1 mg/kg (Rattus norvegicus [13]): 48%; inhibition in vivo at 0.3 mg/kg (Rattus norvegicus [4]): 93%; AUC [14]: 850 ng·h/mL; Cmax [15]: 520 ng/mL; Vd [8]: 1.43 L/kg; bioavailability [16]: 19%
41 | COc1ccc(C(CC(C)C)NC(=O)c2cc(COc3ccccc3)ccc2CCC(=O)O)cc1OC (centres undefined) | 24 | 0.5 | –
42 | Cc1cc(C)cc(C(CC(C)C)NC(=O)c2cc(COc3ccc(C#N)cc3)ccc2CCC(=O)O)c1 (centres undefined) | 16 | 0.46 | –
43 | CC(C)CC(NC(=O)c1cc(COc2ccccc2)ccc1CCC(=O)O)c1ccc2c(c1)OCCO2 (centres undefined) | 19 | 0.44 | –
44 | COc1ccc(C(CC(C)C)NC(=O)c2cc(COc3ccccc3)ccc2CCC(=O)O)cc1F (centres undefined) | 42 | 0.14 | –
45 | CC(C)CC(NC(=O)c1cc(COc2ccccc2)ccc1CCC(=O)O)c1cc(F)cc(C(F)(F)F)c1 (centres undefined) | 15 | 0.45 | –
46 | Cc1cccc(C(CC(C)C)NC(=O)c2cc(COc3ccccc3)ccc2CCC(=O)O)c1 (centres undefined) | 37 | 0.3 | –
47 | Cc1cc(C)cc(C(CC(C)C)NC(=O)c2cc(COc3cc(F)cc(F)c3)ccc2CCC(=O)O)c1 (centres undefined) | 10 | 0.19 | –
